What was measured:
[1] = target: T1, Lethal(3)malignant brain tumor-like protein 3 (Homo sapiens, UniProt Q96JM7); test: Inhibition of L3MBTL3 (unknown origin) after 30 mins by AlphaScreen assay
T1 sequence (Q96JM7 whole entry): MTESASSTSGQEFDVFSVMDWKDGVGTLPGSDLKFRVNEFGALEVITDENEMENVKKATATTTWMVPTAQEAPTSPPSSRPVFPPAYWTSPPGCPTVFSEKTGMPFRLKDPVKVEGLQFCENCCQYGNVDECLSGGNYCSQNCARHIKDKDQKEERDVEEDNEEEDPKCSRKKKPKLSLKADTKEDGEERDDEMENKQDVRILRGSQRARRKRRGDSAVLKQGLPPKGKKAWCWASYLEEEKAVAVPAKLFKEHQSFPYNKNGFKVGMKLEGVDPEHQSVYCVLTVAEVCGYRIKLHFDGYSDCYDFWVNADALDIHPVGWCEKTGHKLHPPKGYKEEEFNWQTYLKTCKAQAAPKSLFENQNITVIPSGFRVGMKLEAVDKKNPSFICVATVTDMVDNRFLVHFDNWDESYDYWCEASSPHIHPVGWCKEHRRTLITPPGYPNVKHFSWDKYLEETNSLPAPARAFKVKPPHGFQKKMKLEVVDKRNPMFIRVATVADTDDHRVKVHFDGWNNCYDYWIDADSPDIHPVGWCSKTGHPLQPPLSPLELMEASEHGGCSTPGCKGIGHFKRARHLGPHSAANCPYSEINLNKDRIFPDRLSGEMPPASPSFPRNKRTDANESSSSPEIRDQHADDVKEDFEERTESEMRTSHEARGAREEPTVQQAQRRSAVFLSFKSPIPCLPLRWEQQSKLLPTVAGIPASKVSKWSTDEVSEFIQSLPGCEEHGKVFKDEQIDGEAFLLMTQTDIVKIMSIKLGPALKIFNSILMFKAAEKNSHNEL
Summary of the method: (§1)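 AlphaScreen competition with histone peptide. Compounds in 3-fold, 10-point dilutions, top 10 or 30 μM; buffer 20 mM Tris pH 8.0, 25 mM NaCl, 2 mM DTT, 0.05% Tween-20. Protein-peptide mix 30 min RT, then streptavidin donor plus nickel-chelate acceptor beads (GST acceptor beads for GST-tagged PHF23, JARID1A) 30 min RT dark. Protein-free His6-biotin peptide counterscreen.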

[2] = target: T2, E3 ubiquitin-protein ligase UHRF1 (Homo sapiens, UniProt Q96T88); test: Inhibition of UHRF1 (unknown origin) after 30 mins by AlphaScreen assay
T2 sequence (Q96T88 whole entry): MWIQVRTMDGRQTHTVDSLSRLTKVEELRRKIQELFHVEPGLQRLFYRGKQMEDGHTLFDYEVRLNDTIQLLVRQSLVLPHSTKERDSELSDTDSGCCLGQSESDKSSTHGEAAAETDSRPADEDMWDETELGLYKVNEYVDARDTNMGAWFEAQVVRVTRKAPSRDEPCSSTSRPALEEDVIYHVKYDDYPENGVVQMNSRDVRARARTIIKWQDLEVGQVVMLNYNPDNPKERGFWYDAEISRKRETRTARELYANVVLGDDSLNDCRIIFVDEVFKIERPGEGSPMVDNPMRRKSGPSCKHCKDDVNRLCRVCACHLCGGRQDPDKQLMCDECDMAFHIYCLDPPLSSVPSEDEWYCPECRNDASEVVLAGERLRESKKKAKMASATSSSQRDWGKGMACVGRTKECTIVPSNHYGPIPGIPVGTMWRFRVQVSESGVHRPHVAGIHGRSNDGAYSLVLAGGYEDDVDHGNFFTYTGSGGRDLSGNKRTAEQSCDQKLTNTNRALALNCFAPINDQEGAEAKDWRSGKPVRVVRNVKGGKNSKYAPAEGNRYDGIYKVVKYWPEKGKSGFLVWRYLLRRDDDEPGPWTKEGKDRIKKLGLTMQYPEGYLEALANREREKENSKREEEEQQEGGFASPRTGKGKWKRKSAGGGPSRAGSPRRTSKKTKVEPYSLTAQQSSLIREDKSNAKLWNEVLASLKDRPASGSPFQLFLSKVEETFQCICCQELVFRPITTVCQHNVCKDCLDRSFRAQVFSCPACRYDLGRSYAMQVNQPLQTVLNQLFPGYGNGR
Summary of the method: as §1, with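 “dark. […]” for “dark.”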

TP53-binding protein 1 = TP53-binding protein 1 (Homo sapiens, UniProt Q12888); test: Inhibition of 53BP1 (unknown origin) after 30 mins by AlphaScreen assay
TP53-binding protein 1, sequence (Q12888 whole entry): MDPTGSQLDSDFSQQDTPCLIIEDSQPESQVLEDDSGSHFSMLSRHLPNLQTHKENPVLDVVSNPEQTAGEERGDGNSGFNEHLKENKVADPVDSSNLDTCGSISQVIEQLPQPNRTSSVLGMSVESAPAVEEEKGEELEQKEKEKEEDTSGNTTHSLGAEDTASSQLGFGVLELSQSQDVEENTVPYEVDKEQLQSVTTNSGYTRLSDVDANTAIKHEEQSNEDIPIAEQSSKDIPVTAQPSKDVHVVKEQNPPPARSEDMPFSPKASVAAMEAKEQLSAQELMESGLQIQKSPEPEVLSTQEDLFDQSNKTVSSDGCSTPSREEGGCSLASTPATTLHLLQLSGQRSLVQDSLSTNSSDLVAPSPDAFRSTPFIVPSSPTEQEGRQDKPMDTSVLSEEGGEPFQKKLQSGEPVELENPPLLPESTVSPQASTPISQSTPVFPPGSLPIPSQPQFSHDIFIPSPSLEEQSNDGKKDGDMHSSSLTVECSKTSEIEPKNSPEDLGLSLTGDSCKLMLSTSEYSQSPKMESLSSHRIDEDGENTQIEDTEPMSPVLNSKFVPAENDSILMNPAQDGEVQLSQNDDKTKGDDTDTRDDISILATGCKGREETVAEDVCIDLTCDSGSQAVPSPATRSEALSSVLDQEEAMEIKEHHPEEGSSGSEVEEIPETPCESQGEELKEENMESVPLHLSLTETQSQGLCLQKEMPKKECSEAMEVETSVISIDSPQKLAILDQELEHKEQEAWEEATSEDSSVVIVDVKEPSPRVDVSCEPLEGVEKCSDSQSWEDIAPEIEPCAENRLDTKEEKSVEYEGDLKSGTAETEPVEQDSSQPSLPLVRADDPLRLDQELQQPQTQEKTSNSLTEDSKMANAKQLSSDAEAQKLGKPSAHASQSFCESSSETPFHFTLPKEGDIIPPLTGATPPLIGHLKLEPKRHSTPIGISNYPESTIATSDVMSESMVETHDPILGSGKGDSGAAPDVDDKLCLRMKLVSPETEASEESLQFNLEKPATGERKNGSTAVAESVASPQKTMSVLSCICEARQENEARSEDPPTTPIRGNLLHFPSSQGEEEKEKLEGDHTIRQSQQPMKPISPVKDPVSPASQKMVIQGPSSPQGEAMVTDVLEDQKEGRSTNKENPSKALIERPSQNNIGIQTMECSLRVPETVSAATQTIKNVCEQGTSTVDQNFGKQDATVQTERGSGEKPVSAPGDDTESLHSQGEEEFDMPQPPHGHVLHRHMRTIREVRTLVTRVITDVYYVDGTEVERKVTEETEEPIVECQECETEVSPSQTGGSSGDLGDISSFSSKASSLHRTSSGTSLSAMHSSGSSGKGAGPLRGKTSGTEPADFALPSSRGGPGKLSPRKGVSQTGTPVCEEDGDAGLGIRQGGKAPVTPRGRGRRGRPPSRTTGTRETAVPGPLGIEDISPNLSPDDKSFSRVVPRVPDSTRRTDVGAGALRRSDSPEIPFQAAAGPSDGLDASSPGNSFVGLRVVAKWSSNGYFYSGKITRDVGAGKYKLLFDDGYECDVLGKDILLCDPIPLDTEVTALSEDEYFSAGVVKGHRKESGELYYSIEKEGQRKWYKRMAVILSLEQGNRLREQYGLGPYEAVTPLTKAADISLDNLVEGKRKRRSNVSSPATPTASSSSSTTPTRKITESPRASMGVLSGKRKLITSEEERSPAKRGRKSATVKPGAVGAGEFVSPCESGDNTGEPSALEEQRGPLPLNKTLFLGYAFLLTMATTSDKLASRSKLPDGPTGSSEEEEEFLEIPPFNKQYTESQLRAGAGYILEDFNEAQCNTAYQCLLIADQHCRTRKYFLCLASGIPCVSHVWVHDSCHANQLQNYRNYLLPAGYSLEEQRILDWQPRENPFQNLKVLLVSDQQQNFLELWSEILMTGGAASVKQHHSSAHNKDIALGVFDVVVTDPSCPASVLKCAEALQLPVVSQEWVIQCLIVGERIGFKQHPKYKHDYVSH
Summary of the method: as §1, with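 “dark. […]” for “dark.”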

[3] = target: Lysine-specific demethylase 5A (Homo sapiens, UniProt P29375); test: Inhibition of JARID1A (unknown origin) after 30 mins by AlphaScreen assay
Lysine-specific demethylase 5A, sequence (P29375 whole entry): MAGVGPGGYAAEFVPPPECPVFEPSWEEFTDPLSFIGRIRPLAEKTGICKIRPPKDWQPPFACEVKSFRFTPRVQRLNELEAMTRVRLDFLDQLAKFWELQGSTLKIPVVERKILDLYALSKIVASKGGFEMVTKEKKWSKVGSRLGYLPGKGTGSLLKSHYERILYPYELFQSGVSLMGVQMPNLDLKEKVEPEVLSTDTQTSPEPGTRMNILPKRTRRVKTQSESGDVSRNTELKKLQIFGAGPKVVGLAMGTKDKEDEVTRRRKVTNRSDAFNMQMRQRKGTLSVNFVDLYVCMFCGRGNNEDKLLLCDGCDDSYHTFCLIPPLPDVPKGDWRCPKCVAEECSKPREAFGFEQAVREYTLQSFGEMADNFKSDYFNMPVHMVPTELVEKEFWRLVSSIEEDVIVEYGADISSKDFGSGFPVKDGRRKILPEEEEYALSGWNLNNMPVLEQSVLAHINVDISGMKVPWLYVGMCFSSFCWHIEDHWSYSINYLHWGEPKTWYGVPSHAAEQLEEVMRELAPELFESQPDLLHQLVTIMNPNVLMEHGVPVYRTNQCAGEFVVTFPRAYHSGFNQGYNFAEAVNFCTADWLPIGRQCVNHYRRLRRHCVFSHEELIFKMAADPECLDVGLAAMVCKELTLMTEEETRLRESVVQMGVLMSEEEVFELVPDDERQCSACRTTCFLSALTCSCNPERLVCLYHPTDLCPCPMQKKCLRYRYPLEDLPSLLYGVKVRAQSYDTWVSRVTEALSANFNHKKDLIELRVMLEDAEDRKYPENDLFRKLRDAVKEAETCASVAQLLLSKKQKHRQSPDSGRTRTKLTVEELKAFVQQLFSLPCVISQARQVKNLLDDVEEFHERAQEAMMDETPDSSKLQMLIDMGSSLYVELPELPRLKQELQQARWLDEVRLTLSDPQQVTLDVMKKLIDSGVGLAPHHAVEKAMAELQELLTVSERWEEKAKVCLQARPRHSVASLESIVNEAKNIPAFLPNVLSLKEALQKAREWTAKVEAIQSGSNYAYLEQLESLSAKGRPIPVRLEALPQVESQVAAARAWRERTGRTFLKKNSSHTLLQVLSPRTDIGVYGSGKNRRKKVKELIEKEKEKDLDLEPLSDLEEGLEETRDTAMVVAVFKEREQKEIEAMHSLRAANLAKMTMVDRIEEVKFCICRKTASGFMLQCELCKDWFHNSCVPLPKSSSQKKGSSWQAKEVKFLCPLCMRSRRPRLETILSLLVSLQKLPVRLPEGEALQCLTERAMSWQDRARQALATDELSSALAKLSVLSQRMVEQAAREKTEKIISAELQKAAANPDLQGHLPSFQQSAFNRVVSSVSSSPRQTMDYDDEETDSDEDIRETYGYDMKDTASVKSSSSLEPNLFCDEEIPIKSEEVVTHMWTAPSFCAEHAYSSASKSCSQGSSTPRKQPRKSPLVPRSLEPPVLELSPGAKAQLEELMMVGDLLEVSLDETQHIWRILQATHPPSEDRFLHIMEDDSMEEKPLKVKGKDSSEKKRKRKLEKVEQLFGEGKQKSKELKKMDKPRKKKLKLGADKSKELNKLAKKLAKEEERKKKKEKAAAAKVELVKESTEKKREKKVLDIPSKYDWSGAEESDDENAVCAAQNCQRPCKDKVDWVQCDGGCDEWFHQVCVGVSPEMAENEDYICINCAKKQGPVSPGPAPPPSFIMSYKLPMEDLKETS
Summary of the method: as §1, with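 “dark. […]” for “dark.”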

PHD finger protein 23 = PHD finger protein 23 (Homo sapiens, UniProt Q9BUL5); test: Inhibition of PHF23 (unknown origin) after 30 mins by AlphaScreen assay; summary of the method: as §1
PHD finger protein 23, sequence (Q9BUL5 whole entry, the tested form may be a part): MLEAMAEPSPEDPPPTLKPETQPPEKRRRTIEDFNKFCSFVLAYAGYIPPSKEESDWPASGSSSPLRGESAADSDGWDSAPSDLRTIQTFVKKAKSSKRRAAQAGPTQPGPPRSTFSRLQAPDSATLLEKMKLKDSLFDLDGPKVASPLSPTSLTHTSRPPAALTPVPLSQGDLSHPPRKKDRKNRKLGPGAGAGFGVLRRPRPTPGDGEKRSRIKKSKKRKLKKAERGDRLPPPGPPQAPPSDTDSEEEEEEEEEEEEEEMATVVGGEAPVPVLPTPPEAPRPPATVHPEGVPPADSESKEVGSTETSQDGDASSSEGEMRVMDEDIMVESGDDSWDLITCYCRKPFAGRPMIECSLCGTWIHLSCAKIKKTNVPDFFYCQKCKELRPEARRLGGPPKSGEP

[4] = target: MBT domain-containing protein 1 (Homo sapiens, UniProt Q05BQ5); test: Inhibition of MBTD1 (unknown origin) after 30 mins by AlphaScreen assay; summary of the method: as §1
MBT domain-containing protein 1, sequence (Q05BQ5 whole entry, the tested form may be a part): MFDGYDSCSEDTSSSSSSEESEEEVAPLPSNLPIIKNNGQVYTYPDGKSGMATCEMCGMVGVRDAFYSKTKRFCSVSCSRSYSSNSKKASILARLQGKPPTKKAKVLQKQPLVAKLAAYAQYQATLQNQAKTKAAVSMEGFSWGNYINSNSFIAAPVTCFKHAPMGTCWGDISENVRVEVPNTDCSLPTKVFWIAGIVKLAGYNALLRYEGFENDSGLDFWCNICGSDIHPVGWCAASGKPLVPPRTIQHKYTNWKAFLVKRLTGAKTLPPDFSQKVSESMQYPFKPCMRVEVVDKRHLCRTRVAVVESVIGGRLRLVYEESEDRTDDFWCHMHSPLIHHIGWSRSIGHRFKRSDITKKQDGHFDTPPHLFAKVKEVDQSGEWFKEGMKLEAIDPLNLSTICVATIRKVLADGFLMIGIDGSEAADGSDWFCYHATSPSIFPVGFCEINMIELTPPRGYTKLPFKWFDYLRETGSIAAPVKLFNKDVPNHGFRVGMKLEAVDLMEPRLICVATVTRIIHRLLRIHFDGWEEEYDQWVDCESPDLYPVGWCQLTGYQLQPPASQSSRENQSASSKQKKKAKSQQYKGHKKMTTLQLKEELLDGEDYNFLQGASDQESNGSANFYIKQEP

HEK-293T = test: Cytotoxicity against HEK293T/17 cells assessed as cell viability up to 100 uM after 24 hrs by CellTiter-Glo luminescence assay; format: cell-based; conditions: human
Summary of the method: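 Cell viability by CellTiter-Glo luminescence, compound tested up to 100 μM.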

[5] = target: T3, Scm-like with four MBT domains protein 1 (Homo sapiens, UniProt Q9UHJ3); test: Inhibition of SFMBT1 (unknown origin) after 30 mins by AlphaScreen assay
T3 sequence (Q9UHJ3 whole entry): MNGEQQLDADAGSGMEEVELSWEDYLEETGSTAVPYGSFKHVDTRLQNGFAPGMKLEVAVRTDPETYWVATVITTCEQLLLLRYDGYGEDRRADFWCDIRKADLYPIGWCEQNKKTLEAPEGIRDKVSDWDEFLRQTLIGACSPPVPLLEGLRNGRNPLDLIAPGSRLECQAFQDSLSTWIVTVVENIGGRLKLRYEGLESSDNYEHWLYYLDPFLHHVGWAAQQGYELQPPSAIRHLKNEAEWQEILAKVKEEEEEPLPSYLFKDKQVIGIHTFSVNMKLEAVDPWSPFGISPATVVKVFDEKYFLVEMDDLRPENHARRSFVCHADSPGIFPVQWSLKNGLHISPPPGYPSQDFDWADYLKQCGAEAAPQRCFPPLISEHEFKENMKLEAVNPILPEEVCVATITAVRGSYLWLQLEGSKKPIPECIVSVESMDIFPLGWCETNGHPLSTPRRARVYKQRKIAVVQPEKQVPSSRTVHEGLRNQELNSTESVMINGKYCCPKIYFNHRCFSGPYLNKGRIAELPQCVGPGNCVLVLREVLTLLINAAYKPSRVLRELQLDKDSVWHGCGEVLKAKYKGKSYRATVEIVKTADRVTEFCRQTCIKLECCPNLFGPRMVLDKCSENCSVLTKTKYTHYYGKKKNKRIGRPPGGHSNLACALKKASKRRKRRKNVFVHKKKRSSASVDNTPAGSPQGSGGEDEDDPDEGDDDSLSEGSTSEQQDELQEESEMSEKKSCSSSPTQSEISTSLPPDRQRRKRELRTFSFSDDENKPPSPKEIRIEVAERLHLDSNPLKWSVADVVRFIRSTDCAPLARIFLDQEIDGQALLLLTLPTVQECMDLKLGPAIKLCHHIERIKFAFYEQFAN
Summary of the method: as §1, with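 “dark. […]” for “dark.”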

[6] = target: T4, Lethal(3)malignant brain tumor-like protein 4 (Homo sapiens, UniProt Q8NA19); test: Inhibition of L3MBTL4 (unknown origin) after 30 mins by AlphaScreen assay; summary of the method: as §1
T4 sequence (Q8NA19 whole entry): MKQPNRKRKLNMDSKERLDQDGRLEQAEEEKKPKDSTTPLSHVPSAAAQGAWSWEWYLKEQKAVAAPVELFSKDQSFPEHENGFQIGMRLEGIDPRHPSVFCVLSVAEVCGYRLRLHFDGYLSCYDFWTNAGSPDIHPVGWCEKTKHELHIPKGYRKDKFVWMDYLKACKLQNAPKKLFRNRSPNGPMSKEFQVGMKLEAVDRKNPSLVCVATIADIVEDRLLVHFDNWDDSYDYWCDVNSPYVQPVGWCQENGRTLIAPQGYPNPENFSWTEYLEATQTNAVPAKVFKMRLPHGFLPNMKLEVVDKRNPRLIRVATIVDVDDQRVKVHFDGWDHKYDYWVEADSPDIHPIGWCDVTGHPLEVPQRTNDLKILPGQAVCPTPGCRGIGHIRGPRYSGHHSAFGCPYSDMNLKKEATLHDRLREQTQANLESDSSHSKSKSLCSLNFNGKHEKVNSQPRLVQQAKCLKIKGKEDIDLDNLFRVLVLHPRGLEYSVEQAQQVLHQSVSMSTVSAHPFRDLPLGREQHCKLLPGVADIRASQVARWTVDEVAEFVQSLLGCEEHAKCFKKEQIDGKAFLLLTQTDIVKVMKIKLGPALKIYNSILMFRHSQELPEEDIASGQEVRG

[7] = target: T5, Chromobox protein homolog 7 (Homo sapiens, UniProt O95931); test: Inhibition of CBX7 (unknown origin) after 30 mins by AlphaScreen assay; summary of the method: as §1
T5 sequence (O95931 whole entry): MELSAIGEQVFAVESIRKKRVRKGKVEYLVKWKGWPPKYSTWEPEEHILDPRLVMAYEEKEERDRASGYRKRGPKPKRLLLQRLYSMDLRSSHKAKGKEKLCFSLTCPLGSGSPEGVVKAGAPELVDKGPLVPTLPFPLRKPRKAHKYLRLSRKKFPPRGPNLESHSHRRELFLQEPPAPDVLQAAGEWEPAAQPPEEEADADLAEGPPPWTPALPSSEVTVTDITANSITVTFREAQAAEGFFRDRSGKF

| SMILES | IC50 [1] | IC50 [2] | IC50 (TP53-binding protein 1) | other results |
| --- | --- | --- | --- | --- |
| CCN1Cc2ccc(NC(=O)c3cccc(Br)c3)cc2C1 | 1.2 µM |  |  |  |
| O=C(c1ccc(C(=O)N2CCN(C3CCCC3)CC2)cc1)N1CCC(N2CCCC2)CC1 |  | > 10 µM | > 10 µM |  |
| O=C(c1ccc(C(=O)N2CCC(N3CCCC3)CC2)cc1)N1CCC(N2CCCC2)CC1 |  | > 10 µM | > 10 µM | IC50 [3]: > 10 µM; IC50 (PHD finger protein 23): > 10 µM; IC50 [4]: > 10 µM; Activity (HEK-293T): Non-toxic; IC50 [5]: > 10 µM; IC50 [6]: > 10 µM; IC50 [7]: > 10 µM |
| O=C(c1cccc(Br)c1)N1CCC(N2CCCC2)CC1 | 4.1 µM |  |  |  |
| O=C(c1cccc(Br)c1)N1CC2CCC(C1)C2N1CCCC1 (centres undefined) | 3.2 µM |  |  |  |
